Data taken from ChEMBL document CHEMBL1275556, “High prevalence of plasmid-mediated quinolone resistance genes qnr and aac(6')-Ib-cr in clinical isolates of Enterobacteriaceae from nine teaching hospitals in China” (2008).
Values after ≈ are worked out from the molar mass of the structure shown.

Assays:
Citrobacter freundii [1] = assay: Antimicrobial activity against aac(6')-Ib-cr-positive Citrobacter freundii TJ15 harboring GyrA T83I, ParC S80I mutant, wild-type GyrB, qnrB genes by agar dilution method; type: functional
How it was run: (§1)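 MICs were determined by the CLSI agar dilution method (M7-A7) and interpreted against CLSI M100-S17 breakpoints.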

Citrobacter freundii [2] = assay: Antimicrobial activity against aac(6')-Ib-cr-negative Citrobacter freundii JN64T harboring qnrA gene by agar dilution method; type: functional; how it was run: as §1
Enterobacter cloacae [3] = assay: Antimicrobial activity against aac(6')-Ib-cr-negative Enterobacter cloacae FJ67 harboring […] and qnrS genes by agar dilution method; type: functional
Citrobacter freundii [4] = assay: Antimicrobial activity against aac(6')-Ib-cr-positive Citrobacter freundii TJ15T harboring wild-type GyrA, ParC, GyrB genes by agar dilution method; type: functional; how it was run: as §1
Citrobacter freundii [5] = assay: Antimicrobial activity against aac(6')-Ib-cr-positive Citrobacter freundii JS33T harboring qnrA gene by agar dilution method; type: functional; how it was run: as §1
Klebsiella pneumoniae [6] = assay: Antimicrobial activity against aac(6')-Ib-cr-positive Klebsiella pneumoniae WH99 harboring wild-type GyrA, ParC, GyrB and qnrB genes by agar dilution method; type: functional
How it was run: (§2)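 MICs were determined on clinical isolates by CLSI agar dilution (M7-A7) and interpreted against CLSI M100-S17 breakpoints.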

Citrobacter freundii [7] = assay: Antimicrobial activity against aac(6')-Ib-cr-positive Citrobacter freundii PU55T harboring wild-type GyrA, ParC, GyrB and qnrA genes by agar dilution method
Enterobacter cloacae [8] = assay: Antimicrobial activity against aac(6')-Ib-cr-positive Enterobacter cloacae FJ63T harboring qnrS gene by agar dilution method; type: functional
Citrobacter freundii [9] = assay: Antimicrobial activity against aac(6')-Ib-cr-negative Citrobacter freundii JN64 harboring GyrA T83I, wild-type ParC, GyrB and qnrA genes by agar dilution method; type: functional; how it was run: as §1
Klebsiella pneumoniae [10] = assay: Antimicrobial activity against aac(6')-Ib-cr-positive Klebsiella pneumoniae JN132 harboring GyrA S83I, ParC S80I mutant, wild-type GyrB and qnrB genes by agar dilution method; type: functional; how it was run: as §2
Klebsiella pneumoniae [11] = assay: Antimicrobial activity against aac(6')-Ib-cr-positive Klebsiella pneumoniae GZ40T harboring qnrB gene by agar dilution method
Enterobacter cloacae [12] = assay: Antimicrobial activity against aac(6')-Ib-cr-negative Enterobacter cloacae WH42 harboring wild-type GyrA, ParC, GyrB and qnrA genes by agar dilution method; type: functional
Klebsiella pneumoniae [13] = assay: Antimicrobial activity against aac(6')-Ib-cr-positive Klebsiella pneumoniae SY26 harboring GyrA S83I, ParC S80I mutant, wild-type GyrB and qnrB genes by agar dilution method; type: functional; how it was run: as §2
Klebsiella pneumoniae [14] = assay: Antimicrobial activity against aac(6')-Ib-cr-positive Klebsiella pneumoniae JN132T harboring qnrB gene by agar dilution method; type: functional
How it was run: (§3)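 Transconjugants were made by conjugating a qnr/aac(6')-Ib-cr donor with azide-resistant E. coli J53. Selection used Trypticase soy agar with sodium azide 150 µg/ml and sulfamethoxazole 180 µg/ml. […] MICs were read by CLSI agar dilution (M7-A7) and interpreted per M100-S17.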

Enterobacter cloacae [15] = assay: Antimicrobial activity against aac(6')-Ib-cr-negative Enterobacter cloacae FJ61 harboring GyrA S83I, GyrA D87A, ParC S80I mutant, wild-type GyrB and qnrS genes by agar dilution method; type: functional
Klebsiella pneumoniae [16] = assay: Antimicrobial activity against aac(6')-Ib-cr-negative Klebsiella pneumoniae SY22 harboring GyrA S83I, ParC S80I mutant, wild-type GyrB and qnrS genes by agar dilution method; type: functional; how it was run: as §1
Enterobacter cloacae [17] = assay: Antimicrobial activity against aac(6')-Ib-cr-negative Enterobacter cloacae FJ67T harboring qnrS gene by agar dilution method; type: functional
Escherichia coli [18] = assay: Antimicrobial activity against aac(6')-Ib-cr-positive Escherichia coli FJ3T harboring wild-type GyrA, ParC, GyrB and qnrB genes by agar dilution method
Escherichia coli [19] = assay: Antimicrobial activity against aac(6')-Ib-cr-negative Escherichia coli PU12T harboring wild-type GyrA, GyrB, ParC and qnrS genes by agar dilution method; type: functional; how it was run: as §1
Enterobacter cloacae [20] = assay: Antimicrobial activity against aac(6')-Ib-cr-negative Enterobacter cloacae GZ47 harboring qnrB and qnrS genes by agar dilution method; type: functional
Citrobacter freundii [21] = assay: Antimicrobial activity against aac(6')-Ib-cr-positive Citrobacter freundii PU55 harboring GyrA T83I, ParC S80I mutant, wild-type GyrB, qnrA genes by agar dilution method; type: functional; how it was run: as §1
Klebsiella pneumoniae [22] = assay: Antimicrobial activity against aac(6')-Ib-cr-positive Klebsiella pneumoniae JN41T harboring qnrB gene by agar dilution method; type: functional; how it was run: as §3
Klebsiella pneumoniae [23] = assay: Antimicrobial activity against aac(6')-Ib-cr-positive Klebsiella pneumoniae JN41 harboring GyrA S83I, ParC S80I mutant, wild-type GyrB and qnrB genes by agar dilution method; type: functional; how it was run: as §2
Enterobacter cloacae [24] = assay: Antimicrobial activity against aac(6')-Ib-cr-negative Enterobacter cloacae GZ47T harboring qnrB gene by agar dilution method; type: functional
Klebsiella pneumoniae [25] = assay: Antimicrobial activity against aac(6')-Ib-cr-positive Klebsiella pneumoniae WH99T harboring qnrB gene by agar dilution method; type: functional; how it was run: as §3
Klebsiella pneumoniae [26] = assay: Antimicrobial activity against aac(6')-Ib-cr-positive Klebsiella pneumoniae GZ40 harboring GyrA S83I, ParC S80I mutant, wild-type GyrB and qnrB genes by agar dilution method; type: functional; how it was run: as §1
Escherichia coli [27] = assay: Antimicrobial activity against aac(6')-Ib-cr-negative Escherichia coli PU12 harboring GyrA S83L mutant, wild-type GyrB, ParC and qnrS genes by agar dilution method; type: functional; how it was run: as §1
Citrobacter freundii [28] = assay: Antimicrobial activity against aac(6')-Ib-cr-positive Citrobacter freundii JN1 harboring GyrA T83I, ParC S80I mutant, wild-type GyrB and qnrA genes by agar dilution method; type: functional; how it was run: as §1
Klebsiella pneumoniae [29] = assay: Antimicrobial activity against aac(6')-Ib-cr-positive Klebsiella pneumoniae SY26T harboring wild-type GyrA, ParC, GyrB and qnrB genes by agar dilution method; type: functional
How it was run: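 Transconjugants were made by conjugating a qnr/aac(6')-Ib-cr donor with azide-resistant E. coli J53. MICs were read by CLSI agar dilution (M7-A7) and interpreted per M100-S17.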

Enterobacter cloacae [30] = assay: Antimicrobial activity against aac(6')-Ib-cr-negative Enterobacter cloacae WH42T harboring qnrA gene by agar dilution method; type: functional
Enterobacter cloacae [31] = assay: Antimicrobial activity against aac(6')-Ib-cr-negative Enterobacter cloacae FJ61T harboring qnrS gene by agar dilution method; type: functional
Enterobacter cloacae [32] = assay: Antimicrobial activity against aac(6')-Ib-cr-negative Enterobacter cloacae SH39T harboring qnrA gene by agar dilution method; type: functional
Enterobacter cloacae [33] = assay: Antimicrobial activity against aac(6')-Ib-cr-negative Enterobacter cloacae GZ51 harboring qnrA gene by agar dilution method; type: functional
Escherichia coli [34] = assay: Antimicrobial activity against aac(6')-Ib-cr-positive Escherichia coli FJ3 harboring GyrA S83L, ParC S80R mutant, wild-type GyrB and qnrB genes by agar dilution method; type: functional; how it was run: as §1
Escherichia coli [35] = assay: Antimicrobial activity against Escherichia coli J53 harboring wild-type GyrA, ParC, GyrB genes by agar dilution method
Enterobacter cloacae [36] = assay: Antimicrobial activity against aac(6')-Ib-cr-negative Enterobacter cloacae SH39 harboring GyrA S83I, ParC S80I mutant, wild-type GyrB and qnrA genes by agar dilution method; type: functional
Citrobacter freundii [37] = assay: Antimicrobial activity against aac(6')-Ib-cr-positive Citrobacter freundii JN1T by agar dilution method; type: functional; how it was run: as §1
Enterobacter cloacae [38] = assay: Antimicrobial activity against aac(6')-Ib-cr-positive Enterobacter cloacae FJ63 harboring GyrA S83I, GyrA D87A, ParC S80I mutant, wild-type GyrB and qnrS genes by agar dilution method; type: functional
Enterobacter cloacae [39] = assay: Antimicrobial activity against aac(6')-Ib-cr-negative Enterobacter cloacae GZ51T harboring qnrA gene by agar dilution method; type: functional
Citrobacter freundii [40] = assay: Antimicrobial activity against aac(6')-Ib-cr-positive Citrobacter freundii JS33 harboring GyrA T83I mutant, wild-type ParC, GyrB, qnrA and qnrB genes by agar dilution method; type: functional; how it was run: as §1
Klebsiella pneumoniae [41] = assay: Antimicrobial activity against aac(6')-Ib-cr-negative Klebsiella pneumoniae SY22T harboring qnrS gene by agar dilution method; type: functional; how it was run: as §1

With `C[C@@H](O)[C@H]1C(=O)N2C(C(=O)O)=C(S[C@@H]3CN[C@H](C(=O)N(C)C)C3)[C@H](C)[C@H]12` [MEROPENEM] the MIC (Citrobacter freundii [1]) was 0.032 µg/mL (≈ 0.0834 µM), the MIC (Citrobacter freundii [2]) was 0.016 µg/mL (≈ 0.0417 µM) and the MIC (Enterobacter cloacae [3]) was 0.032 µg/mL (≈ 0.0834 µM). The MIC (Citrobacter freundii [4]) was 0.016 µg/mL (≈ 0.0417 µM), the MIC (Citrobacter freundii [5]) was 0.032 µg/mL (≈ 0.0834 µM) and the MIC (Klebsiella pneumoniae [6]) was 0.032 µg/mL (≈ 0.0834 µM). The MIC (Citrobacter freundii [7]) was 0.016 µg/mL (≈ 0.0417 µM), the MIC (Enterobacter cloacae [8]) was 0.064 µg/mL (≈ 0.167 µM) and the MIC (Citrobacter freundii [9]) was 0.25 µg/mL (≈ 0.652 µM). The MIC (Klebsiella pneumoniae [10]) was 0.032 µg/mL (≈ 0.0834 µM), the MIC (Klebsiella pneumoniae [11]) was 0.016 µg/mL (≈ 0.0417 µM) and the MIC (Enterobacter cloacae [12]) was 0.125 µg/mL (≈ 0.326 µM). For the same compound, the MIC (Klebsiella pneumoniae [13]) was 0.125 µg/mL (≈ 0.326 µM), the MIC (Klebsiella pneumoniae [14]) was 0.032 µg/mL (≈ 0.0834 µM) and the MIC (Enterobacter cloacae [15]) was 0.25 µg/mL (≈ 0.652 µM). It also gave an MIC (Klebsiella pneumoniae [16]) of 0.016 µg/mL (≈ 0.0417 µM), an MIC (Enterobacter cloacae [17]) of 0.032 µg/mL (≈ 0.0834 µM) and an MIC (Escherichia coli [18]) of 0.032 µg/mL (≈ 0.0834 µM). It also gave an MIC (Escherichia coli [19]) of 0.016 µg/mL (≈ 0.0417 µM), an MIC (Enterobacter cloacae [20]) of 0.032 µg/mL (≈ 0.0834 µM) and an MIC (Citrobacter freundii [21]) of 0.25 µg/mL (≈ 0.652 µM). For the same compound, the MIC (Klebsiella pneumoniae [22]) was 0.016 µg/mL (≈ 0.0417 µM), the MIC (Klebsiella pneumoniae [23]) was 0.032 µg/mL (≈ 0.0834 µM) and the MIC (Enterobacter cloacae [24]) was 0.016 µg/mL (≈ 0.0417 µM). It also gave an MIC (Klebsiella pneumoniae [25]) of 0.016 µg/mL (≈ 0.0417 µM), an MIC (Klebsiella pneumoniae [26]) of 0.125 µg/mL (≈ 0.326 µM) and an MIC (Escherichia coli [27]) of 0.016 µg/mL (≈ 0.0417 µM). It also gave an MIC (Citrobacter freundii [28]) of 0.125 µg/mL (≈ 0.326 µM), an MIC (Klebsiella pneumoniae [29]) of 0.016 µg/mL (≈ 0.0417 µM) and an MIC (Enterobacter cloacae [30]) of 0.016 µg/mL (≈ 0.0417 µM). It also gave an MIC (Enterobacter cloacae [31]) of 0.016 µg/mL (≈ 0.0417 µM), an MIC (Enterobacter cloacae [32]) of 0.016 µg/mL (≈ 0.0417 µM) and an MIC (Enterobacter cloacae [33]) of 0.064 µg/mL (≈ 0.167 µM). For the same compound, the MIC (Escherichia coli [34]) was 0.032 µg/mL (≈ 0.0834 µM), the MIC (Escherichia coli [35]) was 0.016 µg/mL (≈ 0.0417 µM) and the MIC (Enterobacter cloacae [36]) was 0.125 µg/mL (≈ 0.326 µM). It also gave an MIC (Citrobacter freundii [37]) of 0.016 µg/mL (≈ 0.0417 µM), an MIC (Enterobacter cloacae [38]) of 1 µg/mL (≈ 2.61 µM) and an MIC (Enterobacter cloacae [39]) of 0.016 µg/mL (≈ 0.0417 µM). It also gave an MIC (Citrobacter freundii [40]) of 0.125 µg/mL (≈ 0.326 µM) and an MIC (Klebsiella pneumoniae [41]) of 0.016 µg/mL (≈ 0.0417 µM).
